For series [1] the following is noted: patients with advanced cancer, cited from earlier work; for AUCτ: mean.
For a further series, the system named is advanced solid tumors. The experiment in a line: Tumor response according to RECIST. It counts as in vivo, Japanese patients. An outline of the steps: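 Patients had ≥1 measurable lesion and took continuous once-daily oral dosing in 28-day cycles, continued until progression. Tumour assessed by RECIST every 2 months and at study end. Outcomes summarised descriptively.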

In the next series the test system is esophagogastric cancer. Conditions: one esophagogastric cancer patient, daily dose of 5 mg; cited from earlier work.
For series [2] the following is noted: 673 renal transplant patients; cited from earlier work.

Where two headings read alike, the source gives them in different places.

A word on the Cmax: it is the maximum level reached in the sampled fluid or tissue. In the case of `CO[C@H]1C[C@@H]2CC[C@@H](C)[C@@](O)(O2)C(=O)C(=O)N2CCCC[C@H]2C(=O)O[C@H]([C@H](C)C[C@@H]2CC[C@@H](OCCO)[C@H](OC)C2)CC(=O)[C@H](C)/C=C(\C)[C@@H](O)[C@@H](OC)C(=O)[C@H](C)C[C@H](C)/C=C/C=C/C=C/1C` [RAD001, everolimus], the Cmax in series [1] (daily dose 5 mg, mean ± SD) was 32 ± 9 ng/mL. Moreover, the AUCτ is 238 ± 77 ng·h/mL in series [1] (daily dose 5 mg) and 514 ± 231 ng·h/mL in series [1] (daily dose 10 mg). The “Patients with marked tumor shrinkage” value with advanced solid tumors (daily dose of 10 mg, esophageal and gastric cancer) was “two of three”. Besides, the “Duration of partial response” value in the series on advanced solid tumors (patient with gastric adenocarcinoma and liver metastases, 10 mg/day) is above 4 months. The Tumor response entry in the series with esophagogastric cancer is listed as “partial response”. Further, the “Difference in clearance between Asian and Caucasian patients” value in series [2] is “no significant differences”.

Source of the values: paper PMC2800315 (Japanese Journal of Clinical Oncology, 2009).
